The record followed here is ChEMBL document CHEMBL1150387, “Development and experimental validation of a docking strategy for the generation of kinase-targeted libraries” (J Med Chem, 2008).

The target in experiment [1] is Rho-associated protein kinase 2 (Homo sapiens) (UniProt O75116). The experiment in a line: Inhibition of ROCK2 at 10 uM by HTRF assay relative to control. Put shortly:
(§1)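 HTRF kinase assay, one panel of kinases. Inhibitor stock 50 µM in 100% DMSO; tested at 10 µM. ATP and substrate at final levels near Km. Final buffer: 50 mM Hepes/NaOH pH 7.4, 40 µM Na3VO4, 0.005% Tween-20, 1 mM DTT, MnCl2 or MgCl2 at kinase-dependent levels. Started by adding ATP/substrate. Reaction run at room temperature, time varied by kinase. Detection mix in 50 mM Hepes pH 7.4, 0.1% BSA, 150 mM KF, incubated ≥1 h at room temperature. Activity expressed as % of uninhibited control; n=2.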

The target in experiment [2] is Insulin-like growth factor 1 receptor (Homo sapiens) (UniProt P08069). As to the kind of experiment: Inhibition of IGF1R at 10 uM by HTRF assay relative to control. An outline of the steps: as §1
The target of experiment [3] is T1, Mitogen-activated protein kinase 12 (Homo sapiens) (UniProt P53778).
T1 sequence (whole entry): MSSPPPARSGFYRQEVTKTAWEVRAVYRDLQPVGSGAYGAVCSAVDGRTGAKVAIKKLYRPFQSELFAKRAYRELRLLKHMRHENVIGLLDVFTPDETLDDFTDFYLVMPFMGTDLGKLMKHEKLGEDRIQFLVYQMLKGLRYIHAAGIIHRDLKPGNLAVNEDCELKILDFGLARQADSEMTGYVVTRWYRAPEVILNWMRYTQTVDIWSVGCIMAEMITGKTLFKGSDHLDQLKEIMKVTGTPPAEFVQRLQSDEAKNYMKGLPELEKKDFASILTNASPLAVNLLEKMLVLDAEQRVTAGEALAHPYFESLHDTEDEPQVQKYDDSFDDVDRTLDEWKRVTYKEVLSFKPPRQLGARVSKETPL
The experiment in a line: Inhibition of p38-gamma at 10 uM by HTRF assay relative to control. Put shortly: as §1
For orientation: Time-resolved FRET reads energy transfer from a long-lived donor to a nearby acceptor.

Experiment [4] has as its target Tyrosine-protein kinase ABL1 (Homo sapiens) (UniProt P00519). As to the kind of experiment: Inhibition of Abl at 10 uM by HTRF assay relative to control. Put shortly: as §1
Experiment [5] deals with RAC-alpha serine/threonine-protein kinase (Homo sapiens) (UniProt P31749). The experiment in a line: Inhibition of AKT1/PKBalpha at 10 uM by HTRF assay relative to control. An outline of the steps:
as §1

Experiment [6] addresses Cyclin-dependent kinase 2 (Homo sapiens) (UniProt P24941). As to the kind of experiment: Inhibition of CDK2 at 10 uM by HTRF assay relative to control. An outline of the steps: as §1
In experiment [7] the target is Tyrosine-protein kinase Fes/Fps (Homo sapiens) (UniProt P07332). The experiment in a line: Inhibition of FES at 10 uM by HTRF assay relative to control. An outline of the steps: as §1
For experiment [8], the target named is T2, Serine/threonine-protein kinase Chk1 (Homo sapiens) (UniProt O14757).
T2 sequence (whole entry): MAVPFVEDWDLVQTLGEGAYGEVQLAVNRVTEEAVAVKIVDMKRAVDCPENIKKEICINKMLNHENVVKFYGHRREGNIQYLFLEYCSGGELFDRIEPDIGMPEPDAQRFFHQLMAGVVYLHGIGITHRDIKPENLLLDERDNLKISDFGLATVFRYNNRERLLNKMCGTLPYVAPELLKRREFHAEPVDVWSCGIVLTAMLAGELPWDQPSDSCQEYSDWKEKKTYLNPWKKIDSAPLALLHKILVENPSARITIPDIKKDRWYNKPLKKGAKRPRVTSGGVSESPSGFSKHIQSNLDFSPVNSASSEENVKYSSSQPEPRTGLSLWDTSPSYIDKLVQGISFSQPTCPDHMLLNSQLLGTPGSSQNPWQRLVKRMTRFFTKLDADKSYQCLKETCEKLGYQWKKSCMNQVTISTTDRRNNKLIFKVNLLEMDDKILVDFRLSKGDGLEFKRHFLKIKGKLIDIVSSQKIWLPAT
The experiment in a line: Inhibition of CHK1 at 10 uM by HTRF assay relative to control. An outline of the steps:
as §1

Experiment [9] in a line: Inhibition of IRK at 10 uM by HTRF assay relative to control. An outline of the steps:
as §1

In experiment [10] the target is Ribosomal protein S6 kinase beta-1 (Homo sapiens) (UniProt P23443). The experiment in a line: Inhibition of p70S6K at 10 uM by HTRF assay relative to control. An outline of the steps: as §1
A short description of experiment [11]: Inhibition of PKA at 10 uM by HTRF assay relative to control. An outline of the steps: as §1
Experiment [12] deals with Serine/threonine-protein kinase Chk2 (Homo sapiens) (UniProt O96017). As to the kind of experiment: Inhibition of CHK2 at 10 uM by HTRF assay relative to control. An outline of the steps: as §1
Experiment [13] deals with Protein-tyrosine kinase 6 (Homo sapiens) (UniProt Q13882). The experiment in a line: Inhibition of Brk at 10 uM by HTRF assay relative to control. An outline of the steps:
as §1

For experiment [14], the target named is Proto-oncogene tyrosine-protein kinase Src (Homo sapiens) (UniProt P12931). The experiment in a line: Inhibition of Src at 10 uM by HTRF assay relative to control. Put shortly: as §1
The target in experiment [15] is Tyrosine-protein kinase Lyn (Homo sapiens) (UniProt P07948). As to the kind of experiment: Inhibition of Lyn at 10 uM by HTRF assay relative to control. Put shortly:
as §1

Experiment [16] deals with Mitogen-activated protein kinase 1 (Homo sapiens) (UniProt P28482). As to the kind of experiment: Inhibition of ERK2 at 10 uM by HTRF assay relative to control. An outline of the steps: as §1
Experiment [17] addresses Mitogen-activated protein kinase 8 (Homo sapiens) (UniProt P45983). As to the kind of experiment: Inhibition of JNK1 at 10 uM by HTRF assay relative to control. Put shortly:
as §1

Experiment [18] has as its target High affinity nerve growth factor receptor (Homo sapiens) (UniProt P04629). As to the kind of experiment: Inhibition of TrkA at 10 uM by HTRF assay relative to control. An outline of the steps:
as §1

In experiment [19] the target is Tyrosine-protein kinase Lck (Homo sapiens) (UniProt P06239). As to the kind of experiment: Inhibition of Lck at 10 uM by HTRF assay relative to control. Put shortly:
as §1

Experiment [20] addresses Cyclin-dependent kinase 1 (Homo sapiens) (UniProt P06493). The experiment in a line: Inhibition of CDK1 at 10 uM by HTRF assay relative to control. Put shortly:
as §1

Tyrosine-protein kinase ABL1 (Homo sapiens), sequence (P00519 whole entry): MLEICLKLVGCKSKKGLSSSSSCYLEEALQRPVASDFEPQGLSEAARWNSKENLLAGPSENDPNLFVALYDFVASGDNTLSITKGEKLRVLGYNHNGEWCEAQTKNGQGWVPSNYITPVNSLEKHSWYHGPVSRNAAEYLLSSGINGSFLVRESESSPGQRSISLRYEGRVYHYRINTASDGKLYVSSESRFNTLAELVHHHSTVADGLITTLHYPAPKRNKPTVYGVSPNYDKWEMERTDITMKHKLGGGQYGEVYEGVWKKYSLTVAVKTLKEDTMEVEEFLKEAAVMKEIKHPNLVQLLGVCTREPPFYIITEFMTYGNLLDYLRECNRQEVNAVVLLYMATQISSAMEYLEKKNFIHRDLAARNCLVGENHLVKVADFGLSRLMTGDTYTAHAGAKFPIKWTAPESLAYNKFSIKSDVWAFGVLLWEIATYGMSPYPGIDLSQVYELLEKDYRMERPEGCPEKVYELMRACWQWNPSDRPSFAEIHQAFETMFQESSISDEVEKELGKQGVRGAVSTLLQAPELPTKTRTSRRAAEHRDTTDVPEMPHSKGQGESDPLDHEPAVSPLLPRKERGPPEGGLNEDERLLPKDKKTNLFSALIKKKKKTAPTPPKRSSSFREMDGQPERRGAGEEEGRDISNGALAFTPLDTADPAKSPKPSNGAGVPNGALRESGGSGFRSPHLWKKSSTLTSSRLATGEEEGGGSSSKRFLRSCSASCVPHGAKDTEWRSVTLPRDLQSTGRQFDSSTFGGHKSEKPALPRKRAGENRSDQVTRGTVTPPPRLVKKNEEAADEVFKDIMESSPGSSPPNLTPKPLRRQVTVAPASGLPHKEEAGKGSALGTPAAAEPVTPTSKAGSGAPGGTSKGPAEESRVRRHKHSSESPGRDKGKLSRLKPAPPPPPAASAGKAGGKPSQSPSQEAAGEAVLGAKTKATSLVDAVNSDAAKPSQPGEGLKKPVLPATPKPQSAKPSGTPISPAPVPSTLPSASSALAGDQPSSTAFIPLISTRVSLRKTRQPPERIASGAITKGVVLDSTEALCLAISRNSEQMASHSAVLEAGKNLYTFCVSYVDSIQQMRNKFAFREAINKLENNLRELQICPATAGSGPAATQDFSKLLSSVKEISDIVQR
Serine/threonine-protein kinase Chk2 (Homo sapiens), sequence (O96017 whole entry): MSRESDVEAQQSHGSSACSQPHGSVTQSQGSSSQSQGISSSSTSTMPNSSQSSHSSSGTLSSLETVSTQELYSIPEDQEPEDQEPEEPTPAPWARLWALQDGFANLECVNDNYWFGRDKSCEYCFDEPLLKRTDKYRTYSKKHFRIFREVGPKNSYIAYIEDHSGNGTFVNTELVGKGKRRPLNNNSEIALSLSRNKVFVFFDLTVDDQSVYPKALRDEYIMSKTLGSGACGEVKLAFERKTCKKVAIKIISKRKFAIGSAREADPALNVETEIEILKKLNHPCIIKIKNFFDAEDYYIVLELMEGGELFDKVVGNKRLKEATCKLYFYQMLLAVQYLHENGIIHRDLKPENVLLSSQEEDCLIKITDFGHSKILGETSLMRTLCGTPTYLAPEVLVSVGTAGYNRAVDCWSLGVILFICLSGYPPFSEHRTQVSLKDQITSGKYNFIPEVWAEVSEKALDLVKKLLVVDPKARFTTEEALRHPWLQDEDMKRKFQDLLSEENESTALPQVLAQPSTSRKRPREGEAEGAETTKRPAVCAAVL
Tyrosine-protein kinase Lyn (Homo sapiens), sequence (P07948 2-512 limits assumed): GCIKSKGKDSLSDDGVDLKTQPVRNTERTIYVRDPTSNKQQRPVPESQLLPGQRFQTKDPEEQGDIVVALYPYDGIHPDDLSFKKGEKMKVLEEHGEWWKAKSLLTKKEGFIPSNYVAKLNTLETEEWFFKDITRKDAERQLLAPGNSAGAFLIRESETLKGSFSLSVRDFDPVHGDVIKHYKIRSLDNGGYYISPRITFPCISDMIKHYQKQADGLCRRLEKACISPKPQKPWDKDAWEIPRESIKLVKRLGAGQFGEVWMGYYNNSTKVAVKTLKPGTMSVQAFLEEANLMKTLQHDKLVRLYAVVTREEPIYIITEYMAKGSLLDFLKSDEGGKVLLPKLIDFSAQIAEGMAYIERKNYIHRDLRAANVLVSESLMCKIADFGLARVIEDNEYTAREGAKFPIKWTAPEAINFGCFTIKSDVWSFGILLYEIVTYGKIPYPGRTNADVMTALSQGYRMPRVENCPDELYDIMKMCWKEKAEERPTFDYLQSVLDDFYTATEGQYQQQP
Insulin-like growth factor 1 receptor (Homo sapiens), sequence (P08069 31-736 limits assumed): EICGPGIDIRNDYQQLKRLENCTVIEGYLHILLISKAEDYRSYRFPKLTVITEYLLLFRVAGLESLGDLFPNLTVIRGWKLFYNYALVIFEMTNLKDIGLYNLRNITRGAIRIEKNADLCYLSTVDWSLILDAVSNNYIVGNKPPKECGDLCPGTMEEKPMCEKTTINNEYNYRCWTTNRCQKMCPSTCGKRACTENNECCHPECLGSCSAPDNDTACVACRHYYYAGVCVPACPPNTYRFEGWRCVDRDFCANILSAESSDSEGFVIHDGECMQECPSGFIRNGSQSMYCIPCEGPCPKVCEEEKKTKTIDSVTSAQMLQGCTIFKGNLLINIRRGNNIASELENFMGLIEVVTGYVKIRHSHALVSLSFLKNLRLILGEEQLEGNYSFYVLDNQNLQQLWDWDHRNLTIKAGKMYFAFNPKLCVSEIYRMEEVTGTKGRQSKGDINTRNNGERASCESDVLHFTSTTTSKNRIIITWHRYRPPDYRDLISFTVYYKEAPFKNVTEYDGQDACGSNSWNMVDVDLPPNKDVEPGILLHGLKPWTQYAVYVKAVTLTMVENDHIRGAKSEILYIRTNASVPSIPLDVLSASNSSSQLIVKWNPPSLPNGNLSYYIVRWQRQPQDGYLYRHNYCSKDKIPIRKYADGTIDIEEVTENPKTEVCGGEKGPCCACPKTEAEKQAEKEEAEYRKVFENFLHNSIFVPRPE
Insulin-like growth factor 1 receptor (Homo sapiens), sequence (P08069 741-1367 limits assumed): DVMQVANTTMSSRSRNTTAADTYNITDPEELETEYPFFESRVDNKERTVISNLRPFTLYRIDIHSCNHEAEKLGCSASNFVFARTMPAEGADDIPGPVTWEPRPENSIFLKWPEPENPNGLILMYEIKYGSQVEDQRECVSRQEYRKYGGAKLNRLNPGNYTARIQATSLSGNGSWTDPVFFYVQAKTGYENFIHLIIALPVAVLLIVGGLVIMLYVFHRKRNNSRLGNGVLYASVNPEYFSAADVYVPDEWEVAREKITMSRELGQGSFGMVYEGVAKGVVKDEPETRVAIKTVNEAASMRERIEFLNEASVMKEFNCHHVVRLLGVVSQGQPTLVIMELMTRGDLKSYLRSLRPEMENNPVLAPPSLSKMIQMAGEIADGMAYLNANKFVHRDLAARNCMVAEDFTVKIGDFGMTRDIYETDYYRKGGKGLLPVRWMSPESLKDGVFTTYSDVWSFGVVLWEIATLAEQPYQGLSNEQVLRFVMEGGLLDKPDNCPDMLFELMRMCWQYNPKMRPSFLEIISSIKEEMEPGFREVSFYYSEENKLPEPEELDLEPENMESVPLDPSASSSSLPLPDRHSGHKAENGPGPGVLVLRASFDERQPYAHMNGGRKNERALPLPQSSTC
Mitogen-activated protein kinase 1 (Homo sapiens), sequence (P28482 whole entry): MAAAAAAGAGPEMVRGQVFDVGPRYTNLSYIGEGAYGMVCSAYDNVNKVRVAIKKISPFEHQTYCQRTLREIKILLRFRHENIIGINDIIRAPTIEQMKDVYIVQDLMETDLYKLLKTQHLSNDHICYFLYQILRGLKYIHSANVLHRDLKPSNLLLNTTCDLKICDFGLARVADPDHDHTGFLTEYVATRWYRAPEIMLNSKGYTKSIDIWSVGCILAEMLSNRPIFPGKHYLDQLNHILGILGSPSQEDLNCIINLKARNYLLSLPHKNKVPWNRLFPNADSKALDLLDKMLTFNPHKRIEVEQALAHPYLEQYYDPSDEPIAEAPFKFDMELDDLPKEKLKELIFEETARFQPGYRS
Mitogen-activated protein kinase 8 (Homo sapiens), sequence (P45983 whole entry): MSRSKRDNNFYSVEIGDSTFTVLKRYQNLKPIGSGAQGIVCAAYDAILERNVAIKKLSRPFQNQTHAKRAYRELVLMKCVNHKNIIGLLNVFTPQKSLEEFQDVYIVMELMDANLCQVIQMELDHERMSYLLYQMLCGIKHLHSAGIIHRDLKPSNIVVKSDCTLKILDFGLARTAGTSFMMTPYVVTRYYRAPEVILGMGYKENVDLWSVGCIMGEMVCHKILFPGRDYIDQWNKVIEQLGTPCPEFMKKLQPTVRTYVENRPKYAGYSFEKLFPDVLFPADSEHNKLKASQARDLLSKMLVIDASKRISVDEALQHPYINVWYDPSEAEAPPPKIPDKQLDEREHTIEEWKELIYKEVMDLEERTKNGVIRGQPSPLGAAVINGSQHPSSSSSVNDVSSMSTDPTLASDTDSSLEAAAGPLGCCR
Tyrosine-protein kinase Lck (Homo sapiens), sequence (P06239 2-509 limits assumed): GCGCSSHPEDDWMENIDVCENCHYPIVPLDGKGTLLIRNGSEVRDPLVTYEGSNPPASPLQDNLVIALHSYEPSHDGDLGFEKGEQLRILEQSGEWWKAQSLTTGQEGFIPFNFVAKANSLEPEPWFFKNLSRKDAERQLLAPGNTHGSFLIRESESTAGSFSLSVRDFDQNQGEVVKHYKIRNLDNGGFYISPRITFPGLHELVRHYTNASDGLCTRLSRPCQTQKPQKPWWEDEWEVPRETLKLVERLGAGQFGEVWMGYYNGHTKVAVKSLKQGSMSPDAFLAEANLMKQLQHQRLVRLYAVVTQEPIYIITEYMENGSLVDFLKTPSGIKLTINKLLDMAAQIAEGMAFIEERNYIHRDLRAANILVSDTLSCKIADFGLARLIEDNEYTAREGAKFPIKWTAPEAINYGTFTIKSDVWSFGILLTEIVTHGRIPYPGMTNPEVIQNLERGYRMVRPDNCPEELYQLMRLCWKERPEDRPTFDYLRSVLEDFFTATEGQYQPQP

For orientation: inhibition means the share of the control response that was lost under treatment. A high value points to a strong effect. Consider `Cc1cccc(Nc2nccc(Nc3cccc(C(=O)N(C)CCc4ccccn4)c3)n2)c1`, for which the inhibition in experiment [1] is 5%; in experiment [2], 87%; in [3], 2%; in experiment [4], 38%; in [5], 0%; in experiment [6], 28%. In addition, the inhibition in experiment [7] was found to be 75%; in [8], 5%; in experiment [9], 66%; in experiment [10], 9%; in [11], 0%; in experiment [12], 0%. Besides, the inhibition in [13] is 36%; in experiment [14], 64%; in experiment [15], 47%; in experiment [16], 0%; in experiment [17], 49%; in experiment [18], 60%. In addition, the values for the inhibition in [19] and in experiment [20] were 45% and 1%, respectively.
On to `Nc1nc(N2CCOCC2)cc(N2CCC(C(=O)NCc3cccs3)CC2)n1`, for which the inhibition in [1] was 1%; in experiment [2], 0%; in [3] it was 0%; in experiment [4], 0%; in experiment [5] it was 0%; in [6] it was 14%. Further, the inhibition in experiment [7] came out at 9%; in experiment [8] it was 1%; in experiment [9] it was 0%; in [10], 7%; in experiment [11], 0%; in experiment [12], 0%. Moreover, the inhibition in [13] is 15%; in experiment [14], 3%; in [15] it was 7%; in [16] it was 0%; in [17], 0%; in [18], 9%. Besides, the inhibition in experiment [19] and in [20] was 0% each time.
In the case of `Clc1ccc2sc(CN3CCN(c4ncnc5c4CN(Cc4ccccc4)CC5)CC3)cc2c1`, the inhibition in experiment [1] was found to be 0%; in experiment [2] it was 0%; in experiment [3], 2%; in [4], 1%; in experiment [5], 2%; in experiment [6], 16%. Also, the inhibition in [7] amounted to 6%; in experiment [8], 5%; in experiment [9] it was 7%; in [10] it was 11%; in experiment [11], 0%; in experiment [12], 0%. Also, the inhibition in experiment [13] was found to be 2%; in [14], 0%; in experiment [15] it was 17%; in [16], 0%; in [17] it was 3%; in experiment [18], 13%. Moreover, the inhibition in experiment [19] and in experiment [20] was 0% throughout.
As for `Cc1cccc(Nc2ncnc3c2CN(C(=O)c2ccc(N(C)C)c4ccccc24)CC3)c1`, the inhibition in [1] came out at 1%; in [2], 3%; in [3], 2%; in experiment [4], 7%; in experiment [5], 0%; in [6], 24%. Also, the inhibition in experiment [7] came out at 3%; in experiment [8] it was 3%; in [9] it was 0%; in [10], 0%; in experiment [11], 0%; in experiment [12], 2%. The inhibition in experiment [13] was 10%; in [14], 0%; in experiment [15] it was 9%; in [16], 0%; in experiment [17], 0%; in experiment [18], 8%. Also, the inhibition in experiment [19] and in [20] was 0% each time.
Take `Cc1cccc(Oc2ccnc(N3CCC[C@H]3C(=O)NCCCn3ccnc3)n2)c1`: the inhibition in [1] was determined as 0%; in experiment [2], 8%; in experiment [3], 0%; in experiment [4], 5%; in experiment [5], 0%; in experiment [6] it was 3%. The inhibition in experiment [7] came out at 2%; in experiment [8], 3%; in experiment [9], 1%; in experiment [10], 7%; in experiment [11], 0%; in [12], 0%. The inhibition in [13] is 0%; in [14] it was 0%; in [15] it was 1%; in experiment [16], 0%; in [17], 0%; in [18] it was 7%. Also, the inhibition in [19] and in [20] was 0% throughout.
